Experimental data: ChEMBL document CHEMBL1156207, “Synthesis of mono-carbonyl analogues of curcumin and their effects on inhibition of cytokine release in LPS-stimulated RAW 264.7 macrophages” (Bioorg Med Chem, 2010)
Activity calls are given as the source filed them. The rule behind the calls is not given here.

Key:
[1] = test system: RAW264.7; assay: Antiinflammatory activity against LPS-stimulated mouse RAW264.7 cells assessed as inhibition of TNFalpha accumulation at 10 uM pretreated for 2 hrs before LPS challenge after 22 hrs by ELISA relative to control; assay type: functional
Outline: (§1)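 RAW 264.7 cells plated at 4.0 × 10⁵/plate at 37 °C, 5% CO₂, pretreated 2 h with compound or vehicle, then LPS added for 22 h. Secreted cytokine in media measured by ELISA and normalized to total protein of lysed cell pellets from parallel plates. Expressed as percent of LPS control; mean with SE from 3–5 independent experiments.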

[2] = test system: RAW264.7; assay: Antiinflammatory activity against LPS-stimulated mouse RAW264.7 cells assessed as inhibition of IL-6 accumulation at 10 uM pretreated for 2 hrs before LPS challenge after 22 hrs by ELISA relative to control; assay type: functional; outline: as §1
[3] = test system: RAW264.7; assay: Antiinflammatory activity against LPS-stimulated mouse RAW264.7 cells assessed as inhibition of IL-6 accumulation pretreated for 2 hrs before LPS challenge after 22 hrs by ELISA relative to control; assay type: functional, cell-based
Outline: (§2)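 Macrophages plated overnight at 4.0 × 10⁶/plate at 37 °C, 5% CO₂, and pretreated 2 h with compound at 1, 2.5, 5.0 and 10 (concentration series), then stimulated with LPS for 22 h. Cytokine in culture media quantified by ELISA and normalized to total cellular protein, measured after lysis in Tris–NP40–SDS buffer and protein assay.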

[4] = test system: RAW264.7; assay: Antiinflammatory activity against LPS-stimulated mouse RAW264.7 cells assessed as inhibition of TNFalpha accumulation pretreated for 2 hrs before LPS challenge after 22 hrs by ELISA relative to control; assay type: functional, cell-based; outline: as §2
[5] = test system: RAW264.7; assay: Cytotoxicity against LPS-stimulated mouse RAW264.7 cells at 10 uM pretreated for 2 hrs before LPS challenge after 22 hrs; assay type: cell-based; settings: raw264.7, 22 h

Compound | Activity [1] | Activity [2] | also measured
O=C1/C(=C/c2cccc(Cl)c2Cl)CCC/C1=C\c1cccc(Cl)c1Cl | inactive | inactive | 
O=C1/C(=C/c2cc(F)ccc2F)CCC/C1=C\c1cc(F)ccc1F | inactive | inactive | 
O=C(/C=C/c1c(F)cccc1F)/C=C/c1c(F)cccc1F | Active | 60% | inhibition [3]: Dose-dependent effect; inhibition [4]: Dose-dependent effect; Activity [5]: Non-toxic
O=C(/C=C/c1ccc(Cl)cc1Cl)/C=C/c1ccc(Cl)cc1Cl | inactive | inactive | 
O=C(/C=C/c1ccccc1C(=O)O)/C=C/c1ccccc1C(=O)O | inactive | inactive | 
COc1ccc(/C=C2\CCC/C(=C\c3ccc(OC)cc3OC)C2=O)c(OC)c1 | inactive | inactive | 
O=C1/C(=C/c2ccc(Cl)cc2Cl)CCC/C1=C\c1ccc(Cl)cc1Cl | inactive | inactive | 
CN(C)CCCOc1ccc(/C=C2\CCC/C(=C\c3ccc(OCCCN(C)C)cc3)C2=O)cc1 |  |  | inhibition [3]: Dose-dependent effect; inhibition [4]: Dose-dependent effect; Activity [5]: Non-toxic; inhibition at 10 µM [1]: 96.9%; inhibition at 10 µM ([2]; Mus musculus, RAW264.7): 97.1%
COc1cc(OC)c(/C=C2\CCC/C(=C\c3c(OC)cc(OC)cc3OC)C2=O)c(OC)c1 | Active | 60% | 
O=C1/C(=C/c2cc(F)ccc2F)CC/C1=C\c1cc(F)ccc1F | inactive | inactive | 
O=C(/C=C/c1cc(F)ccc1F)/C=C/c1cc(F)ccc1F | inactive | inactive | 
O=C1/C(=C/c2ccccc2C(=O)O)CC/C1=C\c1ccccc1C(=O)O | inactive | 60% | 
COc1ccc(/C=C2\CC/C(=C\c3ccc(OC)cc3OC)C2=O)c(OC)c1 | inactive | 60% | 
COc1ccc(/C=C/C(=O)/C=C/c2ccc(OC)cc2OC)c(OC)c1 | Active | 60% | 
COc1cc(OC)c(/C=C/C(=O)/C=C/c2c(OC)cc(OC)cc2OC)c(OC)c1 | Active | 60% | 
Cc1ccc(/C=C/C(=O)/C=C/c2ccc(C)cc2C)c(C)c1 | Active | 60% | 
O=C1/C(=C\c2ccccc2C(=O)O)CCC/C1=C\c1ccccc1C(=O)O | inactive | inactive | 
O=C1/C(=C/c2cccc(Cl)c2Cl)CC/C1=C\c1cccc(Cl)c1Cl | inactive | inactive | 
O=C1/C(=C/c2c(F)cccc2F)CC/C1=C\c1c(F)cccc1F | inactive | inactive | 
O=C1/C(=C/c2c(F)cccc2F)CCC/C1=C\c1c(F)cccc1F | inactive | inactive | 
Cc1ccc(/C=C2\CC/C(=C\c3ccc(C)cc3C)C2=O)c(C)c1 | Active | inactive | 
O=C1/C(=C/c2ccc(Cl)cc2Cl)CC/C1=C\c1ccc(Cl)cc1Cl | inactive | inactive | 
Cc1ccc(/C=C2\CCC/C(=C\c3ccc(C)cc3C)C2=O)c(C)c1 | inactive | inactive | 
COc1cc(OC)c(/C=C2\CC/C(=C\c3c(OC)cc(OC)cc3OC)C2=O)c(OC)c1 | inactive | inactive | 
